According to ChEMBL document CHEMBL1147430, “Inhibition of alpha-chymotrypsin with thiol-bearing substrate analogues in the presence of zinc ion” (Bioorg Med Chem Lett, 2004):
Active and inactive are the calls of the source. The calls are words filed in the database; no cut-off is given here.

Experiments:
[1] = biological target: T1, Chymotrypsinogen B (Homo sapiens, UniProt P17538); assay: Inhibitory activity (up to 2 mM) against chymotrypsinogen in the absence of Zn(II); no inhibition
[2] = biological target: T1, Chymotrypsinogen B; assay: Inhibitory activity against chymotrypsinogen in the presence of Zn(II) (500 uM)
Outline: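 Alpha-chymotrypsin at a final 0.4 μg/mL is added to a mix of Suc-AAPF-pNA (300 μM), ZnCl2 (500 μM) and varied inhibitor concentrations in pH 7.5 buffer (50 mM CaCl2, 50 mM Tris). Initial rates are followed at 405 nm at 25 °C. IC50 is read from a plot of % residual activity versus inhibitor concentration.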

T1 sequence (P17538 34-164 limits assumed, other chains not shown): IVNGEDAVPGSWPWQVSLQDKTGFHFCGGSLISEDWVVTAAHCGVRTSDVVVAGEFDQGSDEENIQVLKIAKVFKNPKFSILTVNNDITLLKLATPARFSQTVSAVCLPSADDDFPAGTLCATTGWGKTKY
T1 sequence (P17538 167-263 limits assumed, other chains not shown): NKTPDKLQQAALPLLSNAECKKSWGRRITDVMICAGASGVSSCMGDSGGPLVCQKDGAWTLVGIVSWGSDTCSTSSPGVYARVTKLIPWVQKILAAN

| Compound | inhibition [1] | IC50 [2] |
| --- | --- | --- |
| O=C(N[C@@H](CS)Cc1ccccc1)OCc1ccccc1 | inactive | 6 µM |
| O=C(N[C@@H](CO)Cc1ccccc1)OCc1ccccc1 | inactive | > 3000 µM |
| O=C(N[C@H](CO)Cc1ccccc1)OCc1ccccc1 | – | > 3000 µM |
| O=C(N[C@H](CS)Cc1ccccc1)[C@@H]1CCCN1C(=O)OCc1ccccc1 | inactive | 8 µM |
| CC(=O)N[C@H](CS)Cc1ccccc1 | inactive | > 800 µM |
| O=C(N[C@H](CS)Cc1ccccc1)c1ccccc1 | inactive | 23 µM |
| O=C(N[C@H](CS)Cc1ccccc1)OCc1ccccc1 | inactive | 3.8 µM |
